“And” between values parts separate entries of the source, which are not always exact repeats. Equal values may be shown once.
Tests used:
[1] = molecular target: rat IP3R1 (recombinant, expressed in DT40 cells) (Rattus norvegicus, UniProt P29994); experiment: Ca2+ release from intracellular stores of permeabilized DT40-IP3R1 cells; assay type: cell-based; details: for fold more potent than IP3 in functional assays: Ca2+ release, relative to IP3
IP3R1^R568Q = IP3R1^R568Q (Rattus norvegicus, UniProt P29994, DEL318-332/R568Q); experiment: Ca2+ release from permeabilized DT40 cells expressing only IP3R1^R568Q; assay type: cell-based
How it was run: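 Mag-fluo-4 AM (20 µM, 1 h, 20°C) loaded into DT40 cells lacking endogenous IP3R and stably expressing mutant rat IP3R1. Cells were saponin-permeabilized (10 µg·mL−1) into Mg2+-free CLM with 10 µM FCCP, free Ca2+ ~220 nM. Stores were loaded with 1.5 mM MgATP before test compound was added. Fluorescence was read at 485/520 nm, 20°C. Release is a fraction of ATP-dependent uptake, Hill-fitted for EC50, with ΔpEC50 versus wild type from log values. Three determinations per experiment, 4–6 experiments.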

IP3R1^R504Q = IP3R1^R504Q (Rattus norvegicus, UniProt P29994, DEL318-332/R504Q); experiment: Ca2+ release from permeabilized DT40 cells expressing only IP3R1^R504Q; assay type: cell-based
full-length IP3R1 = full-length IP3R1 (Rattus norvegicus, UniProt P29994); assay type: binding; details: full-length IP3R1, TEM
[2] = molecular target: NT (residues 1–604) of IP3R1 (Rattus norvegicus, UniProt P29994, DEL318-332); experiment: Equilibrium-competition 3H-IP3 binding to the NT fragment; details: for Binding ΔpKd, IP3 / AdA: pair IP3 / AdA
NT (residues 1–604) of IP3R1, sequence (P29994 1-589 isoform P29994-2 limits assumed, stated change not applied): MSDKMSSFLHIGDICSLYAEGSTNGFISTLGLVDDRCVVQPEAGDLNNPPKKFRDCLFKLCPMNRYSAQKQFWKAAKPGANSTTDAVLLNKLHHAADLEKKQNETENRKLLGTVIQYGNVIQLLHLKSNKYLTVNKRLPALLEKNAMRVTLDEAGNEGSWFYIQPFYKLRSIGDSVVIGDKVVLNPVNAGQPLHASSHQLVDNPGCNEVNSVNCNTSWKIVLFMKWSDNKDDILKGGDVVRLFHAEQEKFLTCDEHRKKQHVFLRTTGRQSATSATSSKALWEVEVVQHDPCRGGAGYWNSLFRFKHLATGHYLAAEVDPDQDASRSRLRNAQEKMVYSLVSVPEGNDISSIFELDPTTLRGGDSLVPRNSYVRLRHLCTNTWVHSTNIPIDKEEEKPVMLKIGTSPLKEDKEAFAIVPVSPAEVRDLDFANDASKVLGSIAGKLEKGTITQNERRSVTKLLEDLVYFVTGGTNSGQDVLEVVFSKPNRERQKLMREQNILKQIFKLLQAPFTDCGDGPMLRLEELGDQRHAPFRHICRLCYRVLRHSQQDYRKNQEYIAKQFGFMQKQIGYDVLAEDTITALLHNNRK
How it was run: (§1)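 Rat IP3R1 N-terminal fragment (residues 1–604, lacking S1 site), His6-tagged, wild type or point mutant, expressed in E. coli BL21(DE3) as bacterial lysate (~1–10 µg protein). Competed against 1.5 nM 3H-IP3 for 5 min at 4°C in TEM (50 mM Tris, 1 mM EDTA, pH 8.3) or, for wild-type NT only, CLM (pH 7.0). Counted after PEG precipitation. Hill fit; Kd by Cheng–Prusoff; ΔpKd from log values.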

[3] = molecular target: NT^R568Q fragment of IP3R1 (Rattus norvegicus, UniProt P29994, DEL318-332/R568Q); experiment: Equilibrium-competition 3H-IP3 binding to NT^R568Q
NT^R568Q fragment of IP3R1, sequence (P29994 1-589 isoform P29994-2 R553Q limits assumed): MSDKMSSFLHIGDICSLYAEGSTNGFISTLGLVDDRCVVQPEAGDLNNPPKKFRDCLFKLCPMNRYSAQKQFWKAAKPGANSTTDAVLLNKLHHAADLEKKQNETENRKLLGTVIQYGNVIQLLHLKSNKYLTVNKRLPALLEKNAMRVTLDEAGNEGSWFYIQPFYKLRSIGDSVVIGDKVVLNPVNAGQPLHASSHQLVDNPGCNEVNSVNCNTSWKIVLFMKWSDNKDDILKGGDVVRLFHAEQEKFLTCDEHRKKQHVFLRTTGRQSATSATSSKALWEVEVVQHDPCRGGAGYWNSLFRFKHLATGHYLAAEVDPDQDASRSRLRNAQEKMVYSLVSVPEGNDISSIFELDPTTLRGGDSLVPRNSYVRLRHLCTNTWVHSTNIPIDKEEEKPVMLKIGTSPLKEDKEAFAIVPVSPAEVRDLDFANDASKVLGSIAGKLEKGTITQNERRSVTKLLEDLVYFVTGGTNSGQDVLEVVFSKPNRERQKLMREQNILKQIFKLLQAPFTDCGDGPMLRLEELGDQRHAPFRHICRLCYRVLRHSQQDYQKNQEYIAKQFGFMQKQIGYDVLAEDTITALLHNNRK
How it was run: as §1

[4] = molecular target: NT^R504Q fragment of IP3R1 (Rattus norvegicus, UniProt P29994, DEL318-332/R504Q); experiment: Equilibrium-competition 3H-IP3 binding to NT^R504Q; details: TEM
How it was run: as §1

[5] = molecular target: IBC (IP3-binding core, residues 224–604 of IP3R1) (Rattus norvegicus, UniProt P29994); experiment: Equilibrium-competition 3H-IP3 binding to the IBC; details: CLM
IBC (IP3-binding core, residues 224–604 of IP3R1), sequence (P29994 224-604): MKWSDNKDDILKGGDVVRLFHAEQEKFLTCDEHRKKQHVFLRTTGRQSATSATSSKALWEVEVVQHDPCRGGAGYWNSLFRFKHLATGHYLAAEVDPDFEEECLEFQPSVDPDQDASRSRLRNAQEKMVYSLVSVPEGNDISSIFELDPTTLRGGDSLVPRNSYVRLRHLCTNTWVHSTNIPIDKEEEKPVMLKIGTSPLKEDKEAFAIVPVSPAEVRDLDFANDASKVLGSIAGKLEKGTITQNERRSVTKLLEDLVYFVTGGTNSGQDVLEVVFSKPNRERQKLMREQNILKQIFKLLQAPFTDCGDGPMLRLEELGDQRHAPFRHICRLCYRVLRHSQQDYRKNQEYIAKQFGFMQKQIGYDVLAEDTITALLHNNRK
How it was run: (§2)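 His6-tagged rat IP3R1 IBC (residues 224–604, S1 site included), wild type or point mutant, expressed in E. coli BL21(DE3) (0.5 mM IPTG, 20 h, 15°C). Lysate (~1–10 µg protein) incubated 5 min at 4°C in CLM (pH 7.0, free Ca2+ 220 nM) with 3H-IP3 (0.75–3 nM) and competitor. PEG/γ-globulin precipitation, scintillation counting. Hill fit; Kd by Cheng–Prusoff; ΔpKd from log differences.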

[6] = molecular target: IBC^R568Q fragment of IP3R1 (Rattus norvegicus, UniProt P29994, R568Q); experiment: Equilibrium-competition 3H-IP3 binding to IBC^R568Q
IBC^R568Q fragment of IP3R1, sequence (P29994 224-604 R568Q): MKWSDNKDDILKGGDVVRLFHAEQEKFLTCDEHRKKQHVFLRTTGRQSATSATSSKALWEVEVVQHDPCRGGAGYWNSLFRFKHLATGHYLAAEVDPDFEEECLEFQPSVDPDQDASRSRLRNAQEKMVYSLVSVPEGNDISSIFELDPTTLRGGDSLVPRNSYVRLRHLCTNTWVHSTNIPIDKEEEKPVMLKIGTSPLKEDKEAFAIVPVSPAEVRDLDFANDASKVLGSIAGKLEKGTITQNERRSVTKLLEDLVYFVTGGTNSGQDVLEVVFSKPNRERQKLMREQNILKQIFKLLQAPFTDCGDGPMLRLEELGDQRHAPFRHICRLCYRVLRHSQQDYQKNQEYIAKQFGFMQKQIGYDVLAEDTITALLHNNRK
How it was run: as §2

[7] = molecular target: IBC^R504Q fragment of IP3R1 (Rattus norvegicus, UniProt P29994, R504Q); experiment: Equilibrium-competition 3H-IP3 binding to IBC^R504Q; details: CLM
IBC^R504Q fragment of IP3R1, sequence (P29994 224-604 R504Q): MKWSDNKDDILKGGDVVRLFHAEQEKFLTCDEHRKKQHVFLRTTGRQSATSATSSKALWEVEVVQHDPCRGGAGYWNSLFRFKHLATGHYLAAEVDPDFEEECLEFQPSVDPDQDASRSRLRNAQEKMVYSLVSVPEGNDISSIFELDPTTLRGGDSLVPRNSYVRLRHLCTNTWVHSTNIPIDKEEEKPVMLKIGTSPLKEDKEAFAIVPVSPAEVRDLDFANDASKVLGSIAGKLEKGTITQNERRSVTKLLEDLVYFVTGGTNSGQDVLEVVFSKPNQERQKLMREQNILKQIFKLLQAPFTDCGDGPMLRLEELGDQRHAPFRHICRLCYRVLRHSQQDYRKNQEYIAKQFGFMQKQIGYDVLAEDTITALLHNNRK
How it was run: as §2

IP3R = details: recalculated from published data; ref Takahashi et al., 1994a,b,c; cited from earlier work

rat IP3R1 (recombinant, expressed in DT40 cells), sequence (P29994 1-2735 isoform P29994-2): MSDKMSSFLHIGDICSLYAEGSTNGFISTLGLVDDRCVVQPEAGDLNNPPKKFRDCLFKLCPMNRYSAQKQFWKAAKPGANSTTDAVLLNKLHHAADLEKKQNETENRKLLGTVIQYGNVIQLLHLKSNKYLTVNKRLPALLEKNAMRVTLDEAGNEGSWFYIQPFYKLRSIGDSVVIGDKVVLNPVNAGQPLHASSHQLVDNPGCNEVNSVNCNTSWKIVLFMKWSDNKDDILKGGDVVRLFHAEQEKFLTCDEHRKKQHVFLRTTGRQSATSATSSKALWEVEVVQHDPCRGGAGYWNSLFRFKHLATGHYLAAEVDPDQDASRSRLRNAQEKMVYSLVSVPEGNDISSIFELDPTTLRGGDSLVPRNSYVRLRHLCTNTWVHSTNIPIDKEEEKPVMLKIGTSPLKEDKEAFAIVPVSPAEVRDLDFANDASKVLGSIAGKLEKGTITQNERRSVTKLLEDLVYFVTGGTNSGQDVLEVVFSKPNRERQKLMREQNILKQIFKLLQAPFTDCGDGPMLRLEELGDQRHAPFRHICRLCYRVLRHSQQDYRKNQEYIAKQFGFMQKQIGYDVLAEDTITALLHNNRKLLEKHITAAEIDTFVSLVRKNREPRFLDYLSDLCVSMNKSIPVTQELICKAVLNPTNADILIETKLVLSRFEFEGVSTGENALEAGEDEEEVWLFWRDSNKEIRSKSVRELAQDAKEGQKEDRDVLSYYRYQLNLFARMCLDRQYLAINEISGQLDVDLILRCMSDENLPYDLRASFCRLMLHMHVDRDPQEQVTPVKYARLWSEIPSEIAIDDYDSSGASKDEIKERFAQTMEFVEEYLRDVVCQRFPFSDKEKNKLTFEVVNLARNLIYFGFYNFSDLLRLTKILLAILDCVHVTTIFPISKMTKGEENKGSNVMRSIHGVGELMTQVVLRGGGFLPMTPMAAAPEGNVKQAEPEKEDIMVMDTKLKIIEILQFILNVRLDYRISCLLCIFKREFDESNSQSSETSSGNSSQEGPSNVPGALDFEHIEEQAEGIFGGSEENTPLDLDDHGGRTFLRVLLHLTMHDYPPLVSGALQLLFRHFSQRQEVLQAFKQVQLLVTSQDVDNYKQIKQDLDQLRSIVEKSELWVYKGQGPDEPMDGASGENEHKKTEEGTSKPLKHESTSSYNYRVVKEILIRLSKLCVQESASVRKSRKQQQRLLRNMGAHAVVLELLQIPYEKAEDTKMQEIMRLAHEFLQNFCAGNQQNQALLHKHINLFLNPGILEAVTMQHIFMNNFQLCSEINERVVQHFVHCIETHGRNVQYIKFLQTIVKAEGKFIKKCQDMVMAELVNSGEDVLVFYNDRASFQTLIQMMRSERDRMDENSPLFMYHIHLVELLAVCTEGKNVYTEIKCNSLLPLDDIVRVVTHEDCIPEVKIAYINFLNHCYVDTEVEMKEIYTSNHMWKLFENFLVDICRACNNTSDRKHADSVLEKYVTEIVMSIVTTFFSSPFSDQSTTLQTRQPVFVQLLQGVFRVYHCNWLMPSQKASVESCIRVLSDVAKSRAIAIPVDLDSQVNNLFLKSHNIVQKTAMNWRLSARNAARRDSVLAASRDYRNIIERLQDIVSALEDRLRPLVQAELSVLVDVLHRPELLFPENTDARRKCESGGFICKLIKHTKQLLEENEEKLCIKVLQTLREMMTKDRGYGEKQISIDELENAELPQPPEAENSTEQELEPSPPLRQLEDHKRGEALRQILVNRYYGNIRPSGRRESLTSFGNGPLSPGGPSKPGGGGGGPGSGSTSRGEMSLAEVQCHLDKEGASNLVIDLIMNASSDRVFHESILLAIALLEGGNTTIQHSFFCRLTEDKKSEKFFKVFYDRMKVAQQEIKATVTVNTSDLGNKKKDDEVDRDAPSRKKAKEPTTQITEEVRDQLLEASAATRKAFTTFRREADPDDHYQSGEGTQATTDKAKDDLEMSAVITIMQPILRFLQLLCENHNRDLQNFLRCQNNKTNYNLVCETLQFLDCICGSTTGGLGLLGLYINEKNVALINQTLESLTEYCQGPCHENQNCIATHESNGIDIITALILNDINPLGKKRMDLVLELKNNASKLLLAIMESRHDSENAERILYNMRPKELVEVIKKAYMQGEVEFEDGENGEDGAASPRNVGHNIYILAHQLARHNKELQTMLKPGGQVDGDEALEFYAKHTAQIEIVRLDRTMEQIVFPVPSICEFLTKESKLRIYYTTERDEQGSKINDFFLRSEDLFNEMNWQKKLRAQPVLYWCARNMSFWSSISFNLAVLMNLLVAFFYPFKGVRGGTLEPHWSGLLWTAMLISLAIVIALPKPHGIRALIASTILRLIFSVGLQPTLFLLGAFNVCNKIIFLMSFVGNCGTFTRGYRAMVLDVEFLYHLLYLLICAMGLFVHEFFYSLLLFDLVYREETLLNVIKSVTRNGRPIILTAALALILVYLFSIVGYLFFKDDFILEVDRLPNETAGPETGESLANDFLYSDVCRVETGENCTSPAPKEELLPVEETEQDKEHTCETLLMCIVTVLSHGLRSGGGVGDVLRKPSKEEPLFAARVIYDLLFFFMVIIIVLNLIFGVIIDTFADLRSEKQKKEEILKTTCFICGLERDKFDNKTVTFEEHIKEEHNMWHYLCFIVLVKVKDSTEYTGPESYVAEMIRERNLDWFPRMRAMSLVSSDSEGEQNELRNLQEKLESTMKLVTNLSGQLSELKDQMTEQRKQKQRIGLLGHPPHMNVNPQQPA

With `Nc1ncnc2c1ncn2[C@@H]1O[C@H](CO)[C@@H](O[C@H]2O[C@H](CO)[C@@H](OP(=O)(O)O)[C@H](OP(=O)(O)O)[C@H]2O)[C@H]1OP(=O)(O)O` [AdA, adenophostin A] the EC50 ([1]; Ca2+ release EC50, DT40 cells expressing wild-type IP3R1) was 3 nM, the EC50 ([1]; Ca2+ release pEC50 ± SEM, permeabilized DT40-IP3R1 cells, CLM) was 3.09 nM and the “fold more potent than IP3 in functional assays” value ([1]; CLM) was roughly 12 fold. For the same compound, the “fold more potent than IP3 in functional assays” value ([1]; CLM, listed as Adenophostin A) was “at least 12 fold”, the “Ca2+ release, Release (%)” value ([1]; maximal Ca2+ release, fraction of ATP-dependent uptake, wild-type IP3R1) was 78 ± 3% and the “Ca2+ release ΔpEC50, IP3 / AdA” value ([1]; pair IP3 / AdA, DT40-IP3R1 cells) was 1.09 ± 0.05. The “Ca2+ release nHill ± SEM” value ([1]; permeabilized DT40-IP3R1 cells, CLM) was 1.4 ± 0.1, the EC50 (IP3R1^R568Q) was 20 nM and the “Relative potency ΔpEC50, R568Q / wild-type IP3R1” value (IP3R1^R568Q; Ca2+ release, IP3R1^R568Q vs IP3R1) was 0.81 ± 0.07. The “fold reduction of potency in IP3R1^R568Q cells” value (IP3R1^R568Q; Ca2+ release, vs wild-type IP3R1) was “sixfold”, the “Ca2+ release nHill ± SEM” value (IP3R1^R568Q; IP3R1^R568Q) was 1.0 ± 0.2 and the “Release (%)” value (IP3R1^R568Q; maximal Ca2+ release, IP3R1^R568Q) was 53 ± 3%. For the same compound, the EC50 (IP3R1^R504Q) was 604 nM, the “Relative potency ΔpEC50, R504Q / wild-type IP3R1” value (IP3R1^R504Q; Ca2+ release, IP3R1^R504Q vs IP3R1) was 2.29 ± 0.06 and the “Ca2+ release nHill ± SEM” value (IP3R1^R504Q; IP3R1^R504Q) was 1.3 ± 0.2. The “Release (%)” value (IP3R1^R504Q; maximal Ca2+ release, IP3R1^R504Q) was 61 ± 3%, the “Binding nHill ± SEM” value (full-length IP3R1) was 1.5 ± 0.1 and the “nHill ± SEM” value ([2]; CLM) was 1.3 ± 0.2. The Kd ([2]; Kd, CLM) was 3.44 nM, the “fold greater affinity than IP3” value ([2]; TEM) was “about 15 fold” and the “nHill ± SEM” value ([2]; TEM) was 1.0 ± 0.1. The Kd ([2]; pKd ± SEM, TEM) was 0.141 nM, the “Binding ΔpKd, IP3 / AdA” value ([2]; CLM) was 1.14 ± 0.21 and the “Binding ΔpKd, IP3 / AdA” value ([2]; TEM) was 1.18 ± 0.12. The Kd [3] was 2.81 nM, the “nHill ± SEM” value ([3]; NT^R568Q, TEM) was 1.3 ± 0.2 and the Kd ([4]; Kd) was 16.5 nM. For the same compound, the “nHill ± SEM” value [4] was 0.9 ± 0.1, the “fold greater affinity than IP3” value [5] was roughly 20 fold and the “nHill ± SEM” value [5] was 1.3 ± 0.3. For the same compound, the Kd ([5]; Kd) was 0.31 nM, the “Binding ΔpKd, IP3 / AdA” value ([5]; pair IP3 / AdA) was 1.37 ± 0.07 and the Kd [6] was 9.48 nM. For the same compound, the “Relative affinity ΔpKd, R568Q / wild-type IBC” value ([6]; IBC^R568Q vs IBC, CLM) was 1.49 ± 0.11, the “fold reduction of affinity by the R568Q mutation” value ([6]; IBC^R568Q vs IBC, CLM) was ~30 fold and 31 fold and the “nHill ± SEM” value ([6]; IBC^R568Q, CLM) was 1.3 ± 0.6. For the same compound, the “Relative affinity ΔpKd, R504Q / wild-type IBC” value ([7]; IBC^R504Q vs IBC) was 2.55 ± 0.05, the “fold reduction of affinity by the R504Q mutation” value ([7]; IBC^R504Q vs IBC) was 353 fold and the “nHill ± SEM” value ([7]; IBC^R504Q) was 1.5 ± 0.2. For the same compound, the Kd ([7]; Kd, IBC^R504Q) was 149 nM and the “fold greater affinity than IP3” value (IP3R) was “about 18 fold”.
